SUMO1-SIM PPI: alters human SUMO1 binding to SIM partners. P63165. SUMO1 binding to a labelled peptide, TR-FRET, 1 h. inhibition, % at 20 µM. actives 0.33% (n = 360,000). AID 602429; in the data active means inhibition above about 37%
Target sequence (P63165 whole entry, looked up): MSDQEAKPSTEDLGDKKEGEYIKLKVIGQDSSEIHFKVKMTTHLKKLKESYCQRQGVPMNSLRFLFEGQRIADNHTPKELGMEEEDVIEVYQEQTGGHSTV
STEP inh: inhibitors of human striatal-enriched phosphatase STEP. P54829. recombinant STEP, OMFP fluorogenic substrate, fluorescence. inhibition, % at 20 µM. actives 0.25% (n = 360,000);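 active means inhibition at 20 µM, scaled per plate between control wells, above about 37%, limit read from the data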;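 further: 0% = DMSO with enzyme and substrate and 100% = substrate only without enzyme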
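Assay system: isolated STEP enzyme / Timing: 20 min at room temperature, dark / Doses: 20 µM, 1% DMSO / Technique: fluorescence intensity, excitation 480 nm, emission 540 nm / Reagent: fluorogenic phosphatase substrate OMFP at 25 µM final / Measure: percent inhibition scaled to no-enzyme and uninhibited-enzyme controls, plate-pattern corrected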
SUMO HTRF inh: blocks human SUMOylation mediated by UBC9; P63279; HTRF SUMOylation assay, SAE1/SAE2 + UBC9, in vitro; AID 2006; actives 0.36% (n = 290,000); inhibition, % at 35 µM; in the data active means inhibition above about 50%, passing the limit was not always enough
Target sequence (P63279 whole entry, looked up): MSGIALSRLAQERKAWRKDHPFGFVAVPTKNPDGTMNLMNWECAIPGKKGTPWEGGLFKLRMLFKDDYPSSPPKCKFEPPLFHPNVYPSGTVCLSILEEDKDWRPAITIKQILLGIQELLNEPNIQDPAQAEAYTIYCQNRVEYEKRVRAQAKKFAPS
Scp-1 inhibitor: Scp-1 (human) phosphatase inhibition | Q9GZU7 | Recombinant Scp1, phosphopeptide, malachite green phosphate absorbance | inhibition, % at 20 µM | actives 0.88% (n = 340,000);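 active means inhibition above about 50% at 20 µM, limit read from the data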;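 further: plate controls were DMSO wells with enzyme for no effect and wells lacking enzyme for full effect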
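Incubation: 45 min enzyme reaction at room temperature / System: truncated SCP-1 phosphatase (76-261aa) / Reagent: Phospho 17-mer peptide substrate / Buffer or medium: Acidic Tris acetate buffer with magnesium and detergent / Signal: absorbance at 630 nm / Doses: one concentration, 20 µM, with 1.0% DMSO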
DNMT1 block: blocks human DNA methyltransferase DNMT1. DNMT1 molecular beacon, Hinp1I cleavage, fluorescence. P26358. actives 0.83% (n = 360,000). inhibition (reported as % activation of signal), % at 10 µM; in the data active means inhibition above about 50%
LMPTP block: LMPTP (human) inhibition. inhibition, % at 20 µM. actives 0.22% (n = 360,000). recombinant LMPTP-A, OMFP fluorogenic substrate, fluorescence intensity. P24666;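 active means compounds that cut the enzyme signal by at least half of the control window in the single-dose screen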;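 further: plate controls were DMSO wells with enzyme plus substrate for no effect and substrate without enzyme for full effect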
Target sequence (P24666 whole entry, looked up): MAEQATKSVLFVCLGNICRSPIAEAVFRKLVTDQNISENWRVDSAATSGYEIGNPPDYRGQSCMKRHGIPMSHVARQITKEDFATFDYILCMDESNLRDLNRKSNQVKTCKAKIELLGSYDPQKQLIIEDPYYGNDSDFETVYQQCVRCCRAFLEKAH
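test system = LMPTP-A | amount = 0.625 nM LMPTP-A final | reagent = fluorogenic phosphatase substrate OMFP at 400 µM final | incubation = 50 min at room temperature | benchmarks = no-enzyme low control, uninhibited high control | medium = Bis-Tris pH 6.0, DTT, detergent | signal = fluorescence intensity of OMFP turnover product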
Beacon interf DR: beacon fluorescence artifact, dose response counter-screen; 200 tested, under 10 active; shares compounds with DNMT1 block; molecular beacon fluorescence, spectral interference counter-screen; IC50, µM; call rule not given here
DNMT1 inh conf: confirmation of human DNMT1 inhibitors; shares compounds with DNMT1 block; DNMT1 molecular beacon HinP1I cleavage, fluorescence; inhibition, % at 10 µM; actives 8% (n = 2,300);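 active means average inhibition of at least 30% in the single-concentration confirmation test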
DNMT1 interf: counter-screen for DNMT1 inhibitors: spectral interference | shares compounds with DNMT1 block | DNMT1 molecular beacon spectral interference counterscreen, fluorescence 485/520 | activation (fluorescence interference), % at 10 µM | actives 1% (n = 2,300) | AID 602387;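 active means activation of at least 30% at 10 µM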;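 further: DNMT1 catalytic domain with a HinP1I cleavage step and a FAM/dabcyl DNA beacon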
The depositor's hits bear a star; · = no result given. Shown are actives, neighbours in structure and some others; about 1.9% of the full set was active somewhere.

SMILES	SUMO1-SIM PPI	STEP inh	SUMO HTRF inh	Scp-1 inhibitor	DNMT1 block	LMPTP block	DNMT1 inh conf	DNMT1 interf	others
COc1ccc(NC(=O)COc2ccc3c(C)cc(=O)oc3c2)cc1S(=O)(=O)N1CCCCC1	6	3	·	8	63*	2	-1	-9
O=C(O)CCNc1nc(-c2ccccc2)nc2ccccc12	9	-3	24	-10	3	21	·	·
O=[N+]([O-])c1ccc(-c2cn(-c3ccc(Cl)cc3)cn2)cc1	75*	25	·	·	54*	15	5	0
CCCn1c(SCc2nc3sc(C)c(C)c3c(=O)[nH]2)nc2ccccc2c1=O	1	4	40	-7	54*	0	0	-4
O=C(Nc1nc2ccc(F)cc2s1)c1cccc(S(=O)(=O)N2CCc3ccccc32)c1	1	-1	7	-12	-8	3	·	·
CC1=C(C(=O)OC(C)C)C(c2ccc(Cl)cc2)n2c(sc(=Cc3ccc(OCC(=O)O)cc3)c2=O)=N1 (stereo not drawn)	106*	87*	·	·	104*	88*	105*	-1	Beacon interf DR=>99
COc1cccc(CN(CC(=O)NCc2ccco2)C(=O)CNS(=O)(=O)c2ccccc2)c1	1	0	10	0	57*	-1	7	8
Cc1ccc(C(=O)Nc2ccc(N3CCCC3)cc2)c(C)c1	-9	4	-1	-2	54*	14	4	-1
Cc1ccc2oc(=O)c3cc(C(=O)NCCCN4CCCCCC4)sc3c2c1	13	7	-3	3	67*	28	6	-2
O=C(COC(=O)c1ccc(Cl)c(S(=O)(=O)N2CCCCC2)c1)NCC1CCCO1 (stereo not drawn)	5	-3	16	6	14	0	·	·
O=C1C=C(c2ccccc2)C(c2ccccc2)C1 (stereo not drawn)	-10	0	·	-8	-1	1	·	·
C/C=C/C(=O)Nc1cccc(C2=NOC3(C2)C[C@@H](C(N)=O)N(C(=O)c2cc([N+](=O)[O-])cc([N+](=O)[O-])c2C)C3)c1 (stereo partly drawn)	-28	-3	10	2	4	-2	·	·
O=C(O)c1ccc(COc2ccc3ccccc3c2/C=C2/NC(=O)N(c3ccccc3)C2=O)cc1	1	1	30	-15	-1	1	·	·
O=C(NCCO)Nc1ccc2nsnc2c1	-16	0	34	0	-4	-2	·	·
CCCNC(=O)C1(C)CCN(Cc2ccc3ccccc3c2Br)C1 (stereo not drawn)	-6	-4	·	·	-4	0	·	·
COc1ccc(-c2coc3c(C)c4oc(=O)c(CC(=O)O)c(C)c4cc23)cc1	19	1	24	-3	0	1	·	·
COc1ccc(C(=O)c2sc(Nc3ccccc3)nc2N)cc1	-4	2	10	-2	89*	2	2	5
Cc1cc(=O)oc2cc(OCC(=O)N/N=C/c3ccccc3O)ccc12	28	26	1	28	61*	39	1	-2
CNc1ccc([N+](=O)[O-])cc1-c1nc2ccccc2[nH]c1=O	6	4	27	15	51*	4	1	-5
Cc1ccc(/C=C/C(=O)O)cc1S(=O)(=O)Nc1ccc(C(=O)O)cc1	11	-1	0	-1	67*	-1	2	24
COc1ccc(Cl)cc1NC(=O)NCCCl	-3	-1	10	-20	1	-1	·	·
Cc1cc(=O)c(C(=O)Nc2cccc(N3CCCC3=O)c2)nn1-c1ccccc1F	-9	1	·	-5	85*	-1	1	3
COC(=O)Cn1ncc(N2C3CC(CC(C)(C)C3)C2C)c(Cl)c1=O (stereo not drawn)	-5	1	8	-3	4	-1	·	·
COc1cccc(NC(=O)CSc2nnnn2C2CCCCC2)c1	0	0	-11	-1	2	0	·	·
COc1ccc(CNC(=O)N2[C@H]3CC[C@@H]2C=C(c2ccc(F)cc2OCc2ccccc2)C3)cc1OC	2	3	·	·	-15	10	·	·
SMILES	SUMO1-SIM PPI	STEP inh	SUMO HTRF inh	Scp-1 inhibitor	DNMT1 block	LMPTP block	DNMT1 inh conf	DNMT1 interf	others
Cc1ccc(-c2cc(C(F)F)n3ncc(C(=O)NCc4ccco4)c3n2)cc1	3	-2	36	6	76*	0	0	-10
C=CCNC(=O)COC(=O)CCC(=O)c1cccs1	1	-3	3	-1	64*	-1	3	2
O=C(Nc1cccc(S(=O)(=O)NC2=NCCC2)c1)c1cc(-c2ccco2)nc2ccccc12	23	6	86*	90*	99*	61*	56*	-2	Beacon interf DR=>99
O=C(CCCN1C(=O)/C(=C/c2ccccc2Cl)SC1=S)Nc1cccnc1	-21	-2	-5	-4	-8	5	·	·
CCC(=O)c1ccc(OCc2cn(CC(=O)c3ccc(O)cc3)nn2)cc1	2	2	·	-8	54*	1	10	-3
CC1CCN(S(=O)(=O)c2ccc(-c3nnc(SCc4cccnc4)o3)cc2)CC1	-1	-2	25	0	55*	1	2	1
O=C(c1cc2cc(Cl)ccc2oc1=O)N1CCN(c2ccccn2)CC1	-6	1	1	0	89*	1	-2	2
Cc1[nH]n(C)c(=O)c1[N+](=O)[O-]	1	-2	17	2	56*	-1	2	3
Nc1c(C(=O)NCc2ccc3c(c2)OCO3)c2nc3ccccc3nc2n1CCCN1CCOCC1	47*	15	32	-4	62*	-2	10	10
COc1cccc(C(=O)N(C)c2nnc(-c3ccncc3)s2)c1	-2	2	2	-2	0	0	·	·
CCc1ccc(NC(=O)c2noc3c2CCC3)cc1	1	4	8	48	80*	2	10	6
Oc1[nH]c2ccccc2c1N=Nc1ccc(F)cc1	-9	-9	24	-7	63*	1	31*	29	Beacon interf DR=20*
O=C(Nc1ccc2oc(-c3ccccc3F)nc2c1)c1cncc(Br)c1	0	14	-8	47	62*	32	2	2
O=C(Nc1cccc(Cl)c1)c1nc[nH]c1C(=O)NCCCNC(=O)c1[nH]cnc1C(=O)Nc1cccc(Cl)c1	4	-1	·	0	61*	1	2	-3
